Results: publication PMC2151622 (The Journal of General Physiology, 2007)
Where a chain is given by its changes, count along the chain named. Like-named read-outs stand apart in the source and are kept apart here.

Legend:
Format in all cases: cell-based, rabbit
[1] = target: T1, D444C-EAAC1 (Oryctolagus cuniculus, UniProt P31597, D444C); assay: Blockade of sodium-dependent transient currents; conditions: for Decay time of transient currents blocked: at −100 mV
T1 sequence (P31597 1-524 D444C): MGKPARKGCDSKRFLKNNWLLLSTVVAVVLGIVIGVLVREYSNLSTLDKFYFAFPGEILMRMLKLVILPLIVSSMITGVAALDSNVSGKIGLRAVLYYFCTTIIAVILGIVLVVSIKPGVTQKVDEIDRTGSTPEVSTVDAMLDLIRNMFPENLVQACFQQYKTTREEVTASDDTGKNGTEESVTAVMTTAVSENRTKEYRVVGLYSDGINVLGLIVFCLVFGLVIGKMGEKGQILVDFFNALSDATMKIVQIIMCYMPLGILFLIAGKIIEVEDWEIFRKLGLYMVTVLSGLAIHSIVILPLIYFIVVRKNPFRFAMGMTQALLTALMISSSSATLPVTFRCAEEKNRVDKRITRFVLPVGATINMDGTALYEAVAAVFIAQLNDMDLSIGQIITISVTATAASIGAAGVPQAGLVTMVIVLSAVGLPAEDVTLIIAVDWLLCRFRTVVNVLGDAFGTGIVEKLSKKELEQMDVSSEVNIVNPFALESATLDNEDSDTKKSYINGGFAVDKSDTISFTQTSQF
In short: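 Steps from −25 mV to −100…+40 mV. Transients taken as current without minus current with compound. Charge is the sum of integrals at −100 and +40 mV, normalised to 10 mM of the same compound. IC50 from a generalized Hill fit; decay from a first-order exponential; 3–10 oocytes.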

[2] = target: T2, D444E-EAAC1 (Oryctolagus cuniculus, UniProt P31597, D444E); assay: Blockade of sodium-dependent transient currents
T2 sequence (P31597 1-524 D444E): T1 sequence (P31597 1-524 D444C) with C444E
In short: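 Oocytes expressing the mutant were voltage clamped in ND96 (pH 7.5, HEPES) and stepped from −25 mV. Transients are buffer current minus buffer-plus-compound current. Charge is the sum of current–time integrals at −100 and +80 mV, normalised to 1 mM L-aspartate or 15 mM succinate, and fitted to a generalized Hill equation. Decay constants come from a first-order exponential fit; mean ± SEM of 3–10 oocytes.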

[3] = target: T3, D444S-EAAC1 (Oryctolagus cuniculus, UniProt P31597, D444S); assay: Blockade of sodium-dependent transient currents; conditions: for Decay time of transient currents blocked: at −100 mV
T3 sequence (P31597 1-524 D444S): T1 sequence (P31597 1-524 D444C) with C444S
In short: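 Oocytes expressing the mutant were clamped in sodium ND96 and given 250-ms pulses from −25 mV to −100…+40 mV, with and without compound; TBOA was added to a stopped bath. Isolated transients (without minus with compound) were integrated at −100 and +40 mV and summed. Charge was normalised to 10 mM of each compound and Hill-fitted; 4–6 oocytes. Decay came from an exponential fit; 3–10 oocytes.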

[4] = target: T4, WT-EAAC1 (Oryctolagus cuniculus, UniProt P31597); conditions: NaSCN-based buffer
T4 sequence (P31597 1-524): T1 sequence (P31597 1-524 D444C) with C444D
In short: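 Two-electrode voltage clamp of oocytes in buffer with all NaCl replaced by NaSCN, grounded through a 2% agarose/2 M KCl bridge. Compounds were 2 mM; TBOA (10 μM) was added to a stopped bath. Steps from −25 mV to −100…+40 mV. Net steady-state current (with minus without) was normalised to the L-aspartate current at +40 mV; mean ± SEM of 3 oocytes (L-aspartate n = 6).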

[5] = target: T5, D444C mutant EAAC1 (Oryctolagus cuniculus, UniProt P31597, D444C); conditions: 10 min
T5 sequence (P31597 1-524 D444C): T1 sequence (P31597 1-524 D444C)

[6] = target: T6, T448A mutant EAAC1 (Oryctolagus cuniculus, UniProt P31597, T448A); assay: Uptake of D-[3H]-aspartate in Xenopus laevis oocytes expressing T448A; conditions: 20 min in ND96
T6 sequence (P31597 1-524 T448A): T1 sequence (P31597 1-524 D444C) with C444D, T448A

[7] = target: T7, D444N mutant EAAC1 (Oryctolagus cuniculus, UniProt P31597, D444N); assay: Blockade of transient currents
T7 sequence (P31597 1-524 D444N): T1 sequence (P31597 1-524 D444C) with C444N

## N[C@H](C(=O)O)[C@H](OCc1ccccc1)C(=O)O (racemic) [TBOA, DL-threo-β-benzyloxyaspartate]
[1]; D444C, 10 μM D,L-TBOA
  Decay time of transient currents blocked: 4.8 ± 0.3 ms
[1]; read-out: IC50 for substrates/blockers of charge movements, D444C, Xenopus oocytes, mean ± SEM
  IC50: 1.9 ± 0.2 µM
[2]; 10 μM D,L-TBOA, at +80 mV
  Decay time of transient currents blocked: 5.6 ± 1.2 ms
[2]; read-out: IC50 for substrates/blockers of charge movements, Xenopus oocytes, mean ± SEM
  IC50: 1.8 ± 0.4 µM
[3]; D444S, 160 μM D,L-TBOA
  Decay time of transient currents blocked: 6 ± 0.6 ms
[3]; read-out: IC50 for substrates/blockers of charge movements, D444S, Xenopus oocytes, mean ± SEM
  IC50: 31 ± 8 µM
[4]; 10 μM D,L-TBOA
  Effect on the anion conductance: decreased

## N[C@H](CC(=O)O)C(=O)O [D-Aspartate, D-aspartate]
[1]
  IC50: 8 ± 1 µM
[1]; D444C, 10 mM compound
  Decay time of transient currents blocked: 18.4 ± 1 ms
[3]
  IC50: 1370 ± 360 µM
[3]; D444S, 10 mM compound
  Decay time of transient currents blocked: 12.8 ± 0.6 ms

## [3H]C(C(=O)O)C([3H])(N)C(=O)O [D-[^3H]-aspartate, D-[2,3-^3H]-aspartic acid]
[5]
  D-[3H]-aspartate uptake relative to WT-EAAC1: ~5%
[6]
  Uptake of D-[3H]-aspartate relative to WT: ~20%

## NCCCC(=O)O [GABA]
[3]; D444S, 5 mM, sodium 96 mM
  Inhibition of the transient currents: unable to inhibit
[4]; 2 mM
  Effect on the anion conductance: not seen

## O=C(O)CCCC(=O)O [Glutarate, glutarate]
[1]
  IC50: 260 ± 40 µM
[3]; D444S, 2 mM, unpublished data
  Inhibition of transient currents of similar size as succinate: capable of inhibiting

## N[C@@H](CCC(=O)O)C(=O)O [L-Glutamate, L-glutamate]
[1]
  IC50: 29 ± 3 µM
[1]; D444C, 10 mM compound
  Decay time of transient currents blocked: 17.7 ± 1 ms
[2]; IC50 for substrates/blockers of charge movements, Xenopus oocytes, mean ± SEM
  IC50: 24.4 ± 2.2 µM
[7]
  IC50: 718 ± 217 µM
[3]
  IC50: 1220 ± 160 µM
[3]; D444S, 10 mM compound
  Decay time of transient currents blocked: 11.0 ± 1.2 ms
